Experiment [1] deals with Acetyl-CoA carboxylase 1 (Mus musculus) (UniProt Q5SWU9). The experiment is described as follows: In Vitro evaluation for the CF1 liver enzyme activity on Acetyl-CoA carboxylase at concentration 100 uM. Summed up: (§1)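 Liver was taken from CF1 male mice and made into 10% homogenates, which were incubated with test compound at 50, 100 or 200 µM. Each enzyme was assayed by its literature method, and protein was measured by Lowry. N = 6. Activity is expressed as % of untreated control ± SD.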

Experiment [2] has as its target T1, ATP-citrate synthase (Mus musculus) (UniProt Q91V92).
T1 sequence (whole entry): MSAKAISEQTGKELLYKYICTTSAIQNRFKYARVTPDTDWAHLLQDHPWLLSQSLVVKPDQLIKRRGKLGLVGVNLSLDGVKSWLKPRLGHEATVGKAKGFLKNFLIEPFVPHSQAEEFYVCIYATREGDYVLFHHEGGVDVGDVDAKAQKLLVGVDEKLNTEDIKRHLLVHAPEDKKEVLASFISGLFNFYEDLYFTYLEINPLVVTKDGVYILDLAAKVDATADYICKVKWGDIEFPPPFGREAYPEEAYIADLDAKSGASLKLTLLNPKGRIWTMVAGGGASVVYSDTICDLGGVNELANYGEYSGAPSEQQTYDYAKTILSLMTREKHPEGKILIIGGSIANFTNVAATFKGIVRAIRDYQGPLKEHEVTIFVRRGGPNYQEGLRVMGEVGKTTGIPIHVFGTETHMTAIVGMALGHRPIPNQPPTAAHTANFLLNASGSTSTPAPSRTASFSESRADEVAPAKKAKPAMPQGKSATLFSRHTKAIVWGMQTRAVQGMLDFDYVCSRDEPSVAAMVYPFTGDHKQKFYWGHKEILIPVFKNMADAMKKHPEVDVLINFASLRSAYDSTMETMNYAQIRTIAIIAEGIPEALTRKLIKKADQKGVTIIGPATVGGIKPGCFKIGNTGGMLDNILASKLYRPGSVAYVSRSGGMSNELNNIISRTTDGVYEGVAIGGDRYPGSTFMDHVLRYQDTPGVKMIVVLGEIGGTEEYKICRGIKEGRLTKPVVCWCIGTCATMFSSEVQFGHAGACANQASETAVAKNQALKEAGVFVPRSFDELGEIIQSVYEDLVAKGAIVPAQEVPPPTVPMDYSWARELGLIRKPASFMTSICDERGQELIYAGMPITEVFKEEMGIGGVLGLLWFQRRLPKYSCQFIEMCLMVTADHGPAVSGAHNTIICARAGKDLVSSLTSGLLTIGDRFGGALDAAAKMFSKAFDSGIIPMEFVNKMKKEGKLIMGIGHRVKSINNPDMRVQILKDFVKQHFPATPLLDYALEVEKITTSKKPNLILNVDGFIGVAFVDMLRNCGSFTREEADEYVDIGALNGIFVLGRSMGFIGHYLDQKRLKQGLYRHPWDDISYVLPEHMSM
The experiment is described as follows: In Vivo effect for the hypolipidemic activity on ATP-Citrate Lyase in CF1 mice after 16 days of oral administration at a dose of 20 mg/kg. The class given is organism-based. On the set-up: dose 20 mg/kg. A digest of the protocol: (§2)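 CF1 male mice are dosed orally at 10–60 mg/kg per day for 16 days, with 1% CMC as the control vehicle. Liver is homogenized at 10% in 0.25 M sucrose + 0.001 M EDTA, pH 7.2. Enzymes are assayed by literature methods, with Lowry protein. Activity is given as % of control (X ± SD, N = 6), with p from Student's t test.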

A short description of experiment [3]: In Vitro evaluation for the CF1 liver enzyme activity on Acyl cholesterol acyltransferase at concentration 50 uM. A digest of the protocol:
as §1

Experiment [4] deals with T2, 3-hydroxy-3-methylglutaryl-coenzyme A reductase (Mus musculus) (UniProt Q01237).
T2 sequence (whole entry): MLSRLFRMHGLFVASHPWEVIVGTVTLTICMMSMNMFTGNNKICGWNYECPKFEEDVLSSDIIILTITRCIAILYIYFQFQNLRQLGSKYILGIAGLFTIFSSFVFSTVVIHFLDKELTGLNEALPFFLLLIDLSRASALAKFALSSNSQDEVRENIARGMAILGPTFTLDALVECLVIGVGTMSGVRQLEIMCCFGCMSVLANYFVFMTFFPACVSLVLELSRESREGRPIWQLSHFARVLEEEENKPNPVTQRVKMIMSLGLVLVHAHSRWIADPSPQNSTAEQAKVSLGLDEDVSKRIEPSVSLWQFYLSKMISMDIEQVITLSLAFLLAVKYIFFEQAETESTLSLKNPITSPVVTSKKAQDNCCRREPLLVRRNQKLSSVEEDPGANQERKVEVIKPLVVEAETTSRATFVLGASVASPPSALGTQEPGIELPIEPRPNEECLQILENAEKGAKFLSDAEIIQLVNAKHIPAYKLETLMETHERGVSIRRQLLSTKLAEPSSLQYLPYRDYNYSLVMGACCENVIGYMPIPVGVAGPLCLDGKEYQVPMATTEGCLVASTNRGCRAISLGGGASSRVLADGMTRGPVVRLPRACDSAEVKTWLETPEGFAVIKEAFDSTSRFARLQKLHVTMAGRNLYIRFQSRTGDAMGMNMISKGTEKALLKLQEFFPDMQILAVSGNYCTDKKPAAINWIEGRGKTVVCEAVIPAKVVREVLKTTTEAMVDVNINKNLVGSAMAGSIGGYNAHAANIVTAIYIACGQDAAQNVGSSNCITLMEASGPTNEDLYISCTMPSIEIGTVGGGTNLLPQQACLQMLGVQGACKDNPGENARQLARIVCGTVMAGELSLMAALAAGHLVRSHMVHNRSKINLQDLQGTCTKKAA
Nature of the experiment: In Vivo effect for the hypolipidemic activity on HMG-CoA reductase in CF1 mice after 16 days of oral administration at a dose of 10 mg/kg. The class given is organism-based. On the set-up: dose 10 mg/kg. Summed up: as §2

In experiment [5] the test system is Mus musculus. Nature of the experiment: In Vivo effect for the hypolipidemic activity on Hepatic lipoprotein lipase in CF1 mice after 16 days administered orally at a dose of 10 mg/kg. The class given is functional. The note with it: route oral. A digest of the protocol:
as §2

Experiment [6] is filed under the species Mus musculus. Nature of the experiment: In Vitro evaluation for the CF1 liver enzyme activity on Mitochondrial citrate exchange at concentration 200 uM. It is filed as functional. Summed up:
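Mouse liver enzymes assayed in vitro on 10% homogenates of CF1 male mouse liver, with test drug added at 50–200 μM. Each enzyme follows a published procedure. Protein is measured by Lowry. Activity is given as % of untreated control (X ± SD, N = 6).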

The test system of experiment [7] is Rattus norvegicus. Nature of the experiment: Compound was evaluated for the hypolipidemic activity at 20 mg/kg per day orally for 14 days on phospholipids content in rat VLDL. It is filed as functional. The note with it: route oral. A digest of the protocol: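 Male Sprague–Dawley rats (~300 g) were dosed orally each day. Blood was drawn from the abdominal vein. Lipoprotein fractions (chylomicron, VLDL, LDL, HDL) were separated by the Hatch–Lees and Havel methods. Each fraction was assayed for cholesterol, triglyceride (enzymatic kit), neutral lipids, phospholipids and Lowry protein. Values are % of 1% CMC vehicle control, N = 6.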

Experiment [8] relates to Rattus norvegicus. The experiment is described as follows: Compound was evaluated for the hypolipidemic activity at 20 mg/kg per day orally for 14 days on phospholipids content in rat feces. The note with it: route oral. It is filed as functional. Summed up:
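Male Sprague–Dawley rats were dosed orally for 14 days. Liver, small intestine and a 24-h fecal collection were lipid-extracted. Extracts were assayed for cholesterol (modified Liebermann–Burchard), triglyceride (enzymatic kit), neutral lipids, phospholipids and protein. Values are % of 1% CMC vehicle control, mean ± SD, N = 6.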

Take `COc1ccc(C2C(=O)c3ccccc3C2=O)cc1` [ANISINDIONE]: the Control in experiment [1] was 93%; in experiment [2] it was 43%; in experiment [3], 94%; in experiment [4], 116%; in the experiment with Mus musculus [5], 83%; in the experiment listed under Mus musculus [6] it was 36%. The figures for the Control with Rattus norvegicus [7] and in the experiment on Rattus norvegicus [8] were 128% and 100%, respectively.
